Assay results as given in ChEMBL document CHEMBL1914358, “Virtual screening targeting the urokinase receptor, biochemical and cell-based studies, synthesis, pharmacokinetic characterization, and effect on breast tumor metastasis” (J Med Chem, 2011).
pIC50, pKi: −log10 of the molar value. Active and inactive are the calls of the source. No cut-off for these calls is given here.

How the values were obtained:
[1] = target: Proto-oncogene tyrosine-protein kinase Src (Homo sapiens) (UniProt P12931); assay: Inhibition of human SRC phosphorylation in MDA-MB-231 cells at 100 uM after 30 mins by Western blot analysis; format: cell-based
In short: (§1)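 MDA-MB-231 cells were exposed to 100 μM compound or 1% DMSO for 30 min and lysed in RIPA buffer with protease and phosphatase inhibitors. Equal protein was run on 4-12% gels under non-reducing conditions and transferred to nitrocellulose. Detection used HRP secondary antibody and chemiluminescence.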

[2] = (§2) Inhibition of human MAPK phosphorylation in MDA-MB-231 cells at 100 uM after 30 mins by Western blot analysis; format: cell-based; conditions: MDA-MB-231, 0.5 h; in short: as §1
[3] = test system: hERG potassium channel KCNH2 (Homo sapiens); assay: Inhibition of human ERG potassium channel (hERG) at 1 uM by fluorescence polarization assay
[4] = target: Cytochrome P450 2C9 (Homo sapiens, UniProt P11712); assay: Inhibition of CYP2C9 at 1 uM by fluorsecence-based assay; format: ADME
In short: (§3)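 Fluorescence-based CYP2C9 assay measuring inhibition of fluorescent substrate metabolism at the stated concentration. Sulphaphenazole at 5 μM served as positive control.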

[5] = target: T1, CYP2C9 (Homo sapiens, UniProt P11712); assay: Inhibition of CYP2C9 at 25 uM by fluorsecence-based assay; format: ADME; in short: as §3
[6] = target: Focal adhesion kinase 1 (Homo sapiens) (UniProt Q05397); assay: Inhibition of human FAK phosphorylation in MDA-MB-231 cells at 100 uM after 30 mins by Western blot analysis; format: cell-based; in short: as §1
[7] = test system: Nucleic Acid; assay: Displacement of ethidium bromide from salmon sperm DNA at 25 uM by fluorescence assay; format: nucleic-acid assay; conditions: Salmonidae
In short: (§4)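 Fluorescent intercalator displacement: loss of fluorescence from ethidium bromide bound to salmon sperm DNA, excitation 530 nm, at the stated compound concentration.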

[8] = test system: hERG potassium channel KCNH2 (Homo sapiens); assay: Inhibition of human ERG channel at 25 uM =
[9] = target: Urokinase plasminogen activator surface receptor (Homo sapiens, UniProt Q03405); assay: Displacement of […] peptide from human uPAR expressed in drosophila S2 cells by fluorescence polarization assay
In short: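 Soluble human uPAR (residues 1-283), from stably transfected Drosophila S2 cells, was used at 500 nM with 100 nM AE147-FAM. Inhibitor range 0.78-100 μM in 0.01% Triton X-100/PBS, final 2% DMSO, triplicate. Polarization was read immediately at room temperature (ex 485/em 530 nm).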

[10] = test system: hERG potassium channel KCNH2 (Homo sapiens); assay: Inhibition of human ERG potassium channel (hERG) at 10 uM by fluorescence polarization assay
[11] = test system: Nucleic Acid; assay: Displacement of ethidium bromide from salmon sperm DNA at 10 uM by fluorescence assay; format: nucleic-acid assay; conditions: Salmonidae; in short: as §4
[12] = test system: Nucleic Acid; assay: Displacement of ethidium bromide from salmon sperm DNA at 1 uM by fluorescence assay; format: nucleic-acid assay; conditions: Salmonidae; in short: as §4
[13] = test system: MDA-MB-231; assay: as §2; format: cell-based; in short: as §1
[14] = test system: MDA-MB-231; assay: Induction of necrosis in human MDA-MB-231 cells at 50 uM after 24 hrs by annexin V-FITC and propidium iodide staining relative to control; format: functional
In short: (§5)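 MDA-MB-231 grown in DMEM/10% FBS with penicillin/streptomycin, 37 °C, 5% CO2, to 80–90% confluence; exposed to compound or 1% DMSO control for 24 h. Cells detached, washed in cold PBS, 1×10^5 cells in binding buffer stained with annexin V-FITC and propidium iodide 15 min at 25 °C in the dark, analysed by flow cytometry; apoptotic = annexin V+/PI−, necrotic = annexin V+/PI+.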

[15] = test system: MDA-MB-231; assay: Induction of apoptosis in human MDA-MB-231 cells assessed as apoptotic cells at 50 uM after 24 hrs by annexin V-FITC and propidium iodide staining (reference value: 4%); format: functional; in short: as §5
[16] = target: T2, Matrix metalloproteinase-9 (Homo sapiens, UniProt P14780); assay: Inhibition of human MMP-9 activity in human MDA-MB-231 cells assessed as ECM degradation after 24 hrs by gelatin zymography assay; format: cell-based
[17] = target: T1, CYP2C9; assay: Inhibition of CYP2C9 at 5 uM by fluorsecence-based assay
[18] = Apparent oral clearance in mouse at 50 mg/kg administered as single dose by HPLC-MS/MS analysis; conditions: in vivo
[19] = Cmax in mouse at 100 mg/kg, po administered as single dose after 5 hrs by HPLC-MS/MS analysis; format: ADME, organism-based; design: dose 100 mg/kg, route oral; conditions: in vivo
[20] = AUC (0 to infinity) in mouse at 50 mg/kg, po administered as single dose by HPLC-MS/MS analysis; conditions: plasma
[21] = Tmax in mouse at 100 mg/kg, po administered as single dose by HPLC-MS/MS analysis; format: ADME, organism-based; design: dose 100 mg/kg, route oral; conditions: in vivo
[22] = test system: MDA-MB-231; assay: Antimetastatic activity in human MDA-MB-231 cells assessed as inhibition of cell invasion after 3 hrs by transwell assay; format: functional, cell-based; conditions: MDA-MB-231, 3 h
[23] = test system: MDA-MB-231; assay: Antiproliferative activity against human MDA-MB-231 cells assessed as decrease in cell viability after 3 days by MTT assay; format: functional, cell-based; conditions: MDA-MB-231, 72 h
In short: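 Cells were grown at 37°C in 10% FBS-DMEM with serially diluted compound, made from 5 mM DMSO stock diluted 1:50 in medium, for 3 days. Viability was read by MTT absorbance at 570 and 630 nm.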

[24] = test system: MDA-MB-231; assay: Induction of apoptosis in human MDA-MB-231 cells at 50 uM after 24 hrs by annexin V-FITC and propidium iodide staining relative to control; format: functional; in short: as §5
[25] = test system: MDA-MB-231; assay: Antimetastatic activity in human MDA-MB-231 cells assessed as inhibition of cell adhesion after 90 mins by crystal violet staining; format: functional, cell-based; conditions: MDA-MB-231, 1.5 h
In short: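 Wells were coated with 15 μg/ml fibronectin for 1 h at room temperature, then blocked with 3% heat-denatured BSA for 1 h at 37°C. Subconfluent cells were trypsinized, quenched with soybean trypsin inhibitor and washed in serum-free medium. 2 × 10^4 cells per well with compound, quadruplicate, 90 min at 37°C. Adherent cells were read by crystal violet at 570 nm; mean ± SE.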

[26] = test system: HUVEC; assay: Antiangiogenic activity in human HUVEC cells assessed as inhibition of tube formation by matrigel-based tube formation assay
[27] = test system: MDA-MB-231; assay: Antimetastatic activity in human MDA-MB-231 cells assessed as inhibition of cell migration after 3 hrs by transwell assay; format: functional, cell-based; conditions: MDA-MB-231, 3 h
In short: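 Serum-starved (4 h) subconfluent cells, 5 × 10^4 in 0.1% FBS DMEM with compound or 1.0% DMSO, were placed in upper chambers of inserts with fibronectin-coated undersides (30 μg/ml). After 3 h at 37°C, 5% CO2, cells on the underside were methanol-fixed, hematoxylin-stained and counted in ten fields (×200). Triplicate; mean ± SE.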

[28] = Toxicity in po dosed NOD/SCID mouse xenografted human […] cells; format: organism-based; conditions: in vivo
[29] = Antitumor activity against human […] cells xenografted in NOD/SCID mouse assessed as decrease in tumor volume at 150 mg/kg, po qd administered 18 days post-implantation measured after 68 days; format: functional; design: scale not given: the % may be the effect or the level left
In short: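 Female NOD/SCID mice bearing mammary fat pad TMD-231 tumours were randomized and dosed from day 18 post-implantation by daily oral gavage at 150 mg/kg or vehicle (n = 11). Caliper measurements were taken over 68 days; volume = (shorter² × longer)/2.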

[30] = test system: TMB-231; assay: Antitumor activity against human […] cells xenografted in NOD/SCID mouse assessed as reduction in lung metastatic lesions at 150 mg/kg, po qd administered 18 days post-implantation measured after 68 days; format: functional, organism-based; design: dose 150 mg/kg
In short: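 Female NOD/SCID mice with mammary fat pad TMD-231 tumours received daily oral gavage at 150 mg/kg or vehicle from day 18 (n = 11). At study end lungs were removed and H&E stained. Metastasis number and size were assessed in 2-5 fields per sample and scored 1+ to 4+ relative to the highest sample by a blinded pathologist.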

[31] = test system: hERG potassium channel KCNH2 (Homo sapiens); assay: Inhibition of human ERG potassium channel (hERG) at 25 uM by fluorescence polarization assay
[32] = target: T2, Matrix metalloproteinase-9; assay: Inhibition of human MMP-9 activity in human MDA-MB-231 cells assessed as ECM degradation at 50 uM after 24 hrs by gelatin zymography assay; format: cell-based
In short: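 Cells were treated with compound in serum-free medium for 24 h, and conditioned medium was concentrated and protein-normalized. Samples were run on 10% SDS gels containing 1 mg/ml gelatin. Clear bands were quantified after Coomassie staining.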

[33] = Half life in mouse at 100 mg/kg, po administered as single dose by HPLC-MS/MS analysis; format: ADME, organism-based; design: dose 100 mg/kg, route oral; conditions: in vivo

Urokinase plasminogen activator surface receptor, sequence (Q03405 whole entry, the tested form may be a part): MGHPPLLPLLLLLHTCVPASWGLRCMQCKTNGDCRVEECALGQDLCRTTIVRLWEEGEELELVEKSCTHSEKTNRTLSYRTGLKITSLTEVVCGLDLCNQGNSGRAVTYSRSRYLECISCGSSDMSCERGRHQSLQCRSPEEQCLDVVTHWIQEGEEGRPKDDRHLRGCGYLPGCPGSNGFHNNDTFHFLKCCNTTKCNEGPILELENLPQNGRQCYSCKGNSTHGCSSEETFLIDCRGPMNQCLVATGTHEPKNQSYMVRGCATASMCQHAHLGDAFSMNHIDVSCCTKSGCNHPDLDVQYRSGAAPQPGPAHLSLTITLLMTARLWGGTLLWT
T1 sequence (P11712 whole entry): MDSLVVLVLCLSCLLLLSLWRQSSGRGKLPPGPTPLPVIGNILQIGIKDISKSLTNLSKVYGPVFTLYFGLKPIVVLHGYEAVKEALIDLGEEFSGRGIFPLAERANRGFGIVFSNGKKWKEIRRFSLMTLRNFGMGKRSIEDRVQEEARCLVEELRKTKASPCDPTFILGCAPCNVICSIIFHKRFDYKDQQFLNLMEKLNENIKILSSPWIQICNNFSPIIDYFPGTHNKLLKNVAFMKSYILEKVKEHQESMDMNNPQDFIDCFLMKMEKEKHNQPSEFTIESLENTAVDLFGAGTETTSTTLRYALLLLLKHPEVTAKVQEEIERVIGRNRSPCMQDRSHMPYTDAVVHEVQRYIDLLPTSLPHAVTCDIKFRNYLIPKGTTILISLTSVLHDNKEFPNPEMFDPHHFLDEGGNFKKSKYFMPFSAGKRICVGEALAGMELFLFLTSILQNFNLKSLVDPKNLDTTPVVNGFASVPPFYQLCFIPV
T2 sequence (P14780 whole entry): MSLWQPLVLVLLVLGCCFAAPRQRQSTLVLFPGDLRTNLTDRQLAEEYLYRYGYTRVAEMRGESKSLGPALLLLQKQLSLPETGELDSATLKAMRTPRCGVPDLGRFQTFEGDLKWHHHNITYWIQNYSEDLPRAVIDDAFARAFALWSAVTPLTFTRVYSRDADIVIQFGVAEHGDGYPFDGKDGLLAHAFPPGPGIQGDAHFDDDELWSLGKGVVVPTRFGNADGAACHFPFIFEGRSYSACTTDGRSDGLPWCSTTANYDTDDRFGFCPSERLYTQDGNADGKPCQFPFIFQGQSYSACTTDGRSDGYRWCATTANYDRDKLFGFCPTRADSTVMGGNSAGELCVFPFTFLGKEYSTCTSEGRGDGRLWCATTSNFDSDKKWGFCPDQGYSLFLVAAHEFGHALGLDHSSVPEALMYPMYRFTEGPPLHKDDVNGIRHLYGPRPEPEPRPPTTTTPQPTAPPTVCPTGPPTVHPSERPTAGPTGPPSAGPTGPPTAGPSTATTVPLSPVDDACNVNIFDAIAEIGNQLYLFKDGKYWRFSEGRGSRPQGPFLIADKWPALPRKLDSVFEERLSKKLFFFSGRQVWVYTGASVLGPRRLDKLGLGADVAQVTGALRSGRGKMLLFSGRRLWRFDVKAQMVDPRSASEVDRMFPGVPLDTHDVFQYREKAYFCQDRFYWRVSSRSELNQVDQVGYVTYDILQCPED
Cytochrome P450 2C9, sequence (P11712 whole entry): as the sequence (P11712 whole entry) above
Focal adhesion kinase 1 (Homo sapiens), sequence (Q05397 2-1052 limits assumed): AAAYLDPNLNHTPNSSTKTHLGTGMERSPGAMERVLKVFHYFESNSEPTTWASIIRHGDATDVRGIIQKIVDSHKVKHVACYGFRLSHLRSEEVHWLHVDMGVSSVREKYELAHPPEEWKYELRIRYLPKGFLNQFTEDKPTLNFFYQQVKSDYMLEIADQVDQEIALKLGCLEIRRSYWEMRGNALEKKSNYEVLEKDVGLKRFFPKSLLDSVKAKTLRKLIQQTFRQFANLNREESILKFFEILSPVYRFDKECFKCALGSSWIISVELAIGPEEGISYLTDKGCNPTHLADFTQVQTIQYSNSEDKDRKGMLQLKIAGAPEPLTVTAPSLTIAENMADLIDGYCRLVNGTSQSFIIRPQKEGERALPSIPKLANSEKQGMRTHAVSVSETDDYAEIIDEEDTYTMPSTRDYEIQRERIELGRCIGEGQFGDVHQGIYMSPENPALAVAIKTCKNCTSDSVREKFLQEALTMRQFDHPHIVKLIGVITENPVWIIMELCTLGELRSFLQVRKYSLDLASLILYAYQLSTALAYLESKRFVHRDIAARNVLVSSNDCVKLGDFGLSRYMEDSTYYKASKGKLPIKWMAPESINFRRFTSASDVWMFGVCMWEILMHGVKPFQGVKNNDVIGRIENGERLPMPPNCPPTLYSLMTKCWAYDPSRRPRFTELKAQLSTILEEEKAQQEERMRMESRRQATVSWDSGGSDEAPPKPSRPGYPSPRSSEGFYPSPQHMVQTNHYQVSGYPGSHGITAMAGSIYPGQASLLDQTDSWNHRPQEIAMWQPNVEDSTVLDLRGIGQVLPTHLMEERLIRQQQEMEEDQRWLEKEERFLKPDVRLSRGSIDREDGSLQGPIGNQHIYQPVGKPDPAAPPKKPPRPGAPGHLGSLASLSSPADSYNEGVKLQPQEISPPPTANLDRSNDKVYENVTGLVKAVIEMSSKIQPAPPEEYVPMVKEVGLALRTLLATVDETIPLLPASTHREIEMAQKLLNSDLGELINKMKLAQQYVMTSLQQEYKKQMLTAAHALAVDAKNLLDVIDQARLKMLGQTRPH
Proto-oncogene tyrosine-protein kinase Src (Homo sapiens), sequence (P12931 2-536 limits assumed): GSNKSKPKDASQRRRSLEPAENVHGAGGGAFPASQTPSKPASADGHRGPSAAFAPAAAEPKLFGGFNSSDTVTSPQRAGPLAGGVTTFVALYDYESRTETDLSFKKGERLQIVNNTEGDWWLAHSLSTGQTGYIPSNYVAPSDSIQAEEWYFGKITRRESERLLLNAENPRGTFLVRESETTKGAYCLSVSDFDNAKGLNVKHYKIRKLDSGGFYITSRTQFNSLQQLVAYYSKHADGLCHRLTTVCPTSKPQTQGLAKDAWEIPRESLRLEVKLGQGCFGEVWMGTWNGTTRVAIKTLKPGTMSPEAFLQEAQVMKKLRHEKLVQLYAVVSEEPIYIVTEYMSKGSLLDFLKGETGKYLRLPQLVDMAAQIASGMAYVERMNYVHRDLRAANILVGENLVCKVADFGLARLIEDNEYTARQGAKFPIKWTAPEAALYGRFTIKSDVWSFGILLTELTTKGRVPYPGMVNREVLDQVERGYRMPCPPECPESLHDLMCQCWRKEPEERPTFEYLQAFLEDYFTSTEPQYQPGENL

SMILES: c1ccc(C[C@H](CCNCc2ccc3c(c2)OCO3)c2ccc3c(c2)OCO3)cc1 (racemic)
- inhibition [1]: inactive
- pIC50 [2]: 4.70
- inhibition [3]: Active
- inhibition (INH) [4]: Active
- inhibition at 25 µM [5]: 80%
- inhibition [6]: inactive
- inhibition [7]: 30%
- inhibition [8]: Active
- Activity [9]: Dose-dependent effect
- inhibition [10]: Active
- inhibition [11]: inactive
- inhibition [12]: inactive

SMILES: CN(C)c1ccc(CNCCC(Cc2ccccc2)c2ccc3c(c2)OCO3)cc1 (racemic)
- inhibition [13]: Active
- Activity [14]: 22%
- inhibition (INH) [4]: Active
- Activity [15]: 46%
- inhibition at 25 µM [5]: 80%
- inhibition [7]: 30%
- pKi [9]: 4.70
- inhibition [11]: inactive
- inhibition [16]: Dose-dependent effect
- inhibition [12]: inactive

SMILES: Nc1ccc(S(=O)(=O)Nc2ccnn2-c2ccccc2)cc1 [SULFAPHENAZOLE]
- inhibition at 5 µM [17]: 69%

SMILES: Cc1cc(C)cc(NC(=O)c2cnn(-c3ccc(C(C)C)cc3)c2C2CCNCC2)c1
- CL/F [18]: 0.7 mL/min
- Cmax [19]: 4410 ng/mL
- inhibition [13]: Active
- Activity [14]: 21%
- AUC(0-inf) [20]: 47200 ng·h/mL
- Tmax [21]: 1 h
- inhibition at 25 µM [5]: 20%
- pIC50 [22]: 4.52
- pIC50 [23]: 5.22
- inhibition [7]: < 10%
- Activity [24]: 51%
- Activity [9]: Dose-dependent effect
- pIC50 [25]: 4.35
- inhibition [11]: inactive
- pIC50 [16]: 4.60
- inhibition [16]: Dose-dependent effect
- pIC50 [26]: 5.52
- pIC50 [27]: 4.40
- inhibition [12]: inactive
- MTD [28]: 150 mg/kg
- Activity [29]: 20%
- Activity [30]: Active
- inhibition [31]: 60%
- inhibition [32]: 93%
- half-life [33]: 2.18 h
